Experimental data from ChEMBL document CHEMBL4689842, “EUbOPEN Chemogenomics Library wave 1” (2021).
Several values for one entry are separate records, joined by “and”; a condition that tells them apart may be missing. Equal entries are not always repeated.

System: HEK-293T
Test: Multiplex assay against HEK293T;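 on Population Tubulin-Different-Phenotype (%): share of the cells with healthy nuclei that show this phenotype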
Type: toxicity, cell-based
Conditions: human
Outline: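 Cells were classed with CellPathfinder machine-learning gating, first as Hoechst high-intensity objects or normal cells, then (normal cells) as healthy, pyknosed or fragmented nuclei, and finally (pyknosed cells) as mitotic or apoptotic. Staining of live cells at seeding used Hoechst33342, BioTracker Green Microtubule Cytoskeleton Dye, MitoTracker Red and Annexin V Alexa Fluor 680, with imaging on a CQ1 microscope at 37°C and 5% CO2 after compound addition. Tubulin, mitochondrial-mass and membrane-permeability phenotypes are per cents of healthy-nucleus cells.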

[1] = 12 h, 1 µM, compound concentration 1 uM, replicate 1
[2] = 12 h, 1 µM, compound concentration 1 uM, replicate 2
[3] = 12 h, 10 µM, compound concentration 10 uM, replicate 1
[4] = 12 h, 10 µM, compound concentration 10 uM, replicate 2
[5] = 24 h, 1 µM, compound concentration 1 uM, replicate 1
[6] = 24 h, 1 µM, compound concentration 1 uM, replicate 2
[7] = 24 h, 10 µM, compound concentration 10 uM, replicate 1
[8] = 24 h, 10 µM, compound concentration 10 uM, replicate 2
[9] = 48 h, 10 µM, compound concentration 10 uM, replicate 1
[10] = 48 h, 10 µM, compound concentration 10 uM, replicate 2

## CNC(=O)c1nn(C)c2c1C(C)(C)Cc1cnc(Nc3ccc(N4CCN(C)CC4)cc3)nc1-2 [MILCICLIB]
[1]
  Population Apoptotic (%): 28%
  Population Fragmented Nuclei (%): 17%
  Population Healthy Nuclei (%): 41%
  Population Hoechst High Intensity Objects (%): 21%
  Population Membrane Permeable-Phenotype (%): 9%
  Population Mitochondria Different-Phenotype (%): 25%
  Population Mitotic Cells (%): 71%
  Population Normal (%): 78%
  Population Pyknosed Nuclei (%): 40%
  Population Tubulin-Different-Phenotype (%): 82%
  Total Cell Count: 581
[2]
  Population Apoptotic (%): 23%
  Population Fragmented Nuclei (%): 2%
  Population Healthy Nuclei (%): 83%
  Population Hoechst High Intensity Objects (%): 9%
  Population Membrane Permeable-Phenotype (%): 3%
  Population Mitochondria Different-Phenotype (%): 64%
  Population Mitotic Cells (%): 76%
  Population Normal (%): 90%
  Population Pyknosed Nuclei (%): 14%
  Population Tubulin-Different-Phenotype (%): 98%
  Total Cell Count: 860
[3]
  Population Apoptotic (%): 29% and 75% and 67%
  Population Healthy Nuclei (%): 36% and 49%
  Population Hoechst High Intensity Objects (%): 18% and 11% and 13%
  Population Mitochondria Different-Phenotype (%): 39% and 100% and 98%
  Population Mitotic Cells (%): 70% and 24% and 32%
  Population Normal (%): 81% and 88% and 86%
  Population Pyknosed Nuclei (%): 38% and 43%
  Population Tubulin-Different-Phenotype (%): 79% and 97%
  Total Cell Count: 581 and 226 and 425
[4]
  Population Fragmented Nuclei (%): 6% and 3% and 2%
  Population Hoechst High Intensity Objects (%): 6% and 8% and 9%
  Population Membrane Permeable-Phenotype (%): 12% and 10% and 4%
  Population Mitochondria Different-Phenotype (%): 87% and 90% and 57%
  Population Mitotic Cells (%): 40% and 30% and 79%
  Population Normal (%): 93% and 91% and 90%
  Population Tubulin-Different-Phenotype (%): 91% and 100% and 99%
[5]
  Population Apoptotic (%): 43%
  Population Fragmented Nuclei (%): 21%
  Population Healthy Nuclei (%): 33%
  Population Hoechst High Intensity Objects (%): 19%
  Population Membrane Permeable-Phenotype (%): 7%
  Population Mitochondria Different-Phenotype (%): 64%
  Population Mitotic Cells (%): 56%
  Population Normal (%): 80%
  Population Pyknosed Nuclei (%): 45%
  Population Tubulin-Different-Phenotype (%): 78%
  Total Cell Count: 556
[6]
  Population Apoptotic (%): 34%
  Population Fragmented Nuclei (%): 2%
  Population Healthy Nuclei (%): 82%
  Population Hoechst High Intensity Objects (%): 9%
  Population Membrane Permeable-Phenotype (%): 2%
  Population Mitochondria Different-Phenotype (%): 81%
  Population Mitotic Cells (%): 65%
  Population Normal (%): 90%
  Population Pyknosed Nuclei (%): 14%
  Population Tubulin-Different-Phenotype (%): 98%
  Total Cell Count: 887
[7]
  Population Apoptotic (%): 55% and 82% and 67%
  Population Healthy Nuclei (%): 32% and 22% and 44%
  Population Hoechst High Intensity Objects (%): 19% and 13%
  Population Membrane Permeable-Phenotype (%): 10% and 2%
  Population Mitochondria Different-Phenotype (%): 63% and 100% and 98%
  Population Mitotic Cells (%): 44% and 17% and 32%
  Population Normal (%): 80% and 86%
  Population Pyknosed Nuclei (%): 42% and 69% and 48%
  Population Tubulin-Different-Phenotype (%): 80% and 91%
  Total Cell Count: 565 and 241 and 453
[8]
  Population Fragmented Nuclei (%): 6% and 3% and 4%
  Population Hoechst High Intensity Objects (%): 6% and 7%
  Population Membrane Permeable-Phenotype (%): 6% and 4%
  Population Mitochondria Different-Phenotype (%): 92% and 95% and 77%
  Population Normal (%): 93% and 92%
  Population Tubulin-Different-Phenotype (%): 94% and 95% and 98%
[9]
  Population Apoptotic (%): 87% and 71%
  Population Fragmented Nuclei (%): 14%
  Population Healthy Nuclei (%): 17% and 42%
  Population Hoechst High Intensity Objects (%): 13% and 11%
  Population Membrane Permeable-Phenotype (%): 0%
  Population Mitochondria Different-Phenotype (%): 100% and 99%
  Population Mitotic Cells (%): 12% and 28%
  Population Normal (%): 86% and 88%
  Population Pyknosed Nuclei (%): 68% and 49%
  Population Tubulin-Different-Phenotype (%): 92%
  Total Cell Count: 263 and 534
[10]
  Population Apoptotic (%): 86% and 89%
  Population Fragmented Nuclei (%): 6% and 7%
  Population Healthy Nuclei (%): 21% and 15%
  Population Hoechst High Intensity Objects (%): 12% and 9%
  Population Membrane Permeable-Phenotype (%): 2%
  Population Mitochondria Different-Phenotype (%): 91%
  Population Mitotic Cells (%): 13% and 10%
  Population Normal (%): 87% and 90%
  Population Pyknosed Nuclei (%): 71% and 76%
  Population Tubulin-Different-Phenotype (%): 85% and 70%
  Total Cell Count: 182 and 236

## COc1cc2c(Nc3ccc(NC(=O)c4ccccc4)cc3)ncnc2cc1OCCCN1CCOCC1
[1]
  Population Apoptotic (%): 25%
  Population Fragmented Nuclei (%): 13%
  Population Healthy Nuclei (%): 42%
  Population Hoechst High Intensity Objects (%): 18%
  Population Membrane Permeable-Phenotype (%): 29%
  Population Mitochondria Different-Phenotype (%): 17%
  Population Mitotic Cells (%): 74%
  Population Normal (%): 81%
  Population Pyknosed Nuclei (%): 43%
  Population Tubulin-Different-Phenotype (%): 81%
  Total Cell Count: 532
[2]
  Population Apoptotic (%): 26%
  Population Fragmented Nuclei (%): 3%
  Population Healthy Nuclei (%): 84%
  Population Hoechst High Intensity Objects (%): 6%
  Population Membrane Permeable-Phenotype (%): 15%
  Population Mitochondria Different-Phenotype (%): 39%
  Population Mitotic Cells (%): 73%
  Population Normal (%): 93%
  Population Pyknosed Nuclei (%): 12%
  Population Tubulin-Different-Phenotype (%): 96%
  Total Cell Count: 927
[3]
  Population Apoptotic (%): 17%
  Population Fragmented Nuclei (%): 17%
  Population Healthy Nuclei (%): 59%
  Population Hoechst High Intensity Objects (%): 11%
  Population Membrane Permeable-Phenotype (%): 3%
  Population Mitochondria Different-Phenotype (%): 9%
  Population Mitotic Cells (%): 82%
  Population Normal (%): 88%
  Population Pyknosed Nuclei (%): 22%
  Population Tubulin-Different-Phenotype (%): 9%
  Total Cell Count: 626
[4]
  Population Apoptotic (%): 6%
  Population Fragmented Nuclei (%): 3%
  Population Healthy Nuclei (%): 89%
  Population Hoechst High Intensity Objects (%): 2%
  Population Membrane Permeable-Phenotype (%): 2%
  Population Mitochondria Different-Phenotype (%): 12%
  Population Mitotic Cells (%): 93%
  Population Normal (%): 97%
  Population Pyknosed Nuclei (%): 6%
  Population Tubulin-Different-Phenotype (%): 13%
  Total Cell Count: 1320
[5]
  Population Apoptotic (%): 29%
  Population Fragmented Nuclei (%): 14%
  Population Healthy Nuclei (%): 58%
  Population Hoechst High Intensity Objects (%): 21%
  Population Membrane Permeable-Phenotype (%): 20%
  Population Mitochondria Different-Phenotype (%): 22%
  Population Mitotic Cells (%): 70%
  Population Normal (%): 78%
  Population Pyknosed Nuclei (%): 26%
  Population Tubulin-Different-Phenotype (%): 89%
  Total Cell Count: 523
[6]
  Population Apoptotic (%): 2%
  Population Fragmented Nuclei (%): 5%
  Population Healthy Nuclei (%): 87%
  Population Hoechst High Intensity Objects (%): 6%
  Population Membrane Permeable-Phenotype (%): 22%
  Population Mitochondria Different-Phenotype (%): 25%
  Population Mitotic Cells (%): 97%
  Population Normal (%): 93%
  Population Pyknosed Nuclei (%): 7%
  Population Tubulin-Different-Phenotype (%): 97%
  Total Cell Count: 1034
[7]
  Population Apoptotic (%): 9%
  Population Fragmented Nuclei (%): 12%
  Population Healthy Nuclei (%): 75%
  Population Hoechst High Intensity Objects (%): 9%
  Population Membrane Permeable-Phenotype (%): 11%
  Population Mitochondria Different-Phenotype (%): 5%
  Population Mitotic Cells (%): 90%
  Population Normal (%): 90%
  Population Pyknosed Nuclei (%): 11%
  Population Tubulin-Different-Phenotype (%): 13%
  Total Cell Count: 622
[8]
  Population Apoptotic (%): 4%
  Population Fragmented Nuclei (%): 14%
  Population Healthy Nuclei (%): 79%
  Population Hoechst High Intensity Objects (%): 4%
  Population Membrane Permeable-Phenotype (%): 5%
  Population Mitochondria Different-Phenotype (%): 3%
  Population Mitotic Cells (%): 95%
  Population Normal (%): 95%
  Population Pyknosed Nuclei (%): 5%
  Population Tubulin-Different-Phenotype (%): 15%
  Total Cell Count: 1748
